A selection: hits, their analogues and other compounds. The true share with any hit is near 0.72%.
bIAP inh: blocks bovine intestinal alkaline phosphatase activity; inhibition, % at 20 µM; 190,000 tested, under 10 active; AID 1019; purified bovine IAP, CDP-star luminescence, 30 min;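 active means over 50% inhibition of intestinal alkaline phosphatase at 20 µM in the single-dose screen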
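Incubation: 30 min reaction at room temperature / Material: purified bovine intestinal alkaline phosphatase (IAP) enzyme / Input: enzyme at 1/65,000,000 dilution / Dosing: 20 µM single dose / Signal: CDP-star luminescence signal / Reagent: CDP-star chemiluminescent phosphatase substrate, 30 µM final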
bIAP activator: increases bovine intestinal alkaline phosphatase activity | purified bovine IAP, CDP-star luminescence, 30 min; hits give high values; fold of DMSO-control signal, blank-subtracted | activation factor at 20 µM | 200,000 compounds, 0.17% hits;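 active means activation factor of 2 or more at 20 µM, a signal rise over negative controls twice the positive control's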
hIAP activ: increases human intestinal alkaline phosphatase activity | P09923 | purified human IAP, CDP-Star luminescence, 30 min; hits give high values; 1 = vehicle-only enzyme, 0 = enzyme-free background | activation factor at 10 µM | 330,000 compounds, 0.16% hits | AID 2524;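 active means activation factor of the enzyme at least 2-fold when tested at 20 µM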
Target sequence (P09923 whole entry, looked up): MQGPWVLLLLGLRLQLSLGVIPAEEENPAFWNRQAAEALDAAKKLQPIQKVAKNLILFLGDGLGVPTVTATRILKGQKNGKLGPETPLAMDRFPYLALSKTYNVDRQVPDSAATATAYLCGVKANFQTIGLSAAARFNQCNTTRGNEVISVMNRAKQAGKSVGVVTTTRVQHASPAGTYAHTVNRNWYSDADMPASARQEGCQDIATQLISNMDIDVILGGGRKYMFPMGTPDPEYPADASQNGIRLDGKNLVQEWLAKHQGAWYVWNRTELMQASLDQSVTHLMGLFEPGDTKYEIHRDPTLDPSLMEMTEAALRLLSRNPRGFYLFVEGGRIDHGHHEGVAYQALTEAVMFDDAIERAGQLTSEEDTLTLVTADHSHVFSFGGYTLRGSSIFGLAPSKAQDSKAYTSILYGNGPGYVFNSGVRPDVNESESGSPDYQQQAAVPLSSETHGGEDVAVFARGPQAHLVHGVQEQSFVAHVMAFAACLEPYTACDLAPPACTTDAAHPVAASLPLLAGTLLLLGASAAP
mIAP activ: mouse IAP activation | 330,000 compounds, 0.24% hits | muIAP, CDP-Star luminescence, 30 min; hits give high values; 1 = vehicle-only enzyme signal, 0 = enzyme-free wells | AID 2805 | activation factor at 10 µM;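 active means activation factor of at least 2 at 20 µM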
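also added = chemiluminescent substrate CDP-Star | test system = mouse IAP enzyme | signal = chemiluminescence readout | compound = DMSO-dissolved test compounds | incubation = 30 min at room temperature | benchmarks = DMSO wells, no-enzyme wells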
mIAP inh: blocks mouse intestinal alkaline phosphatase; 330,000 compounds, 0.2% hits; AID 2806; inhibition, % at 10 µM; purified mouse IAP, CDP-Star luminescence, 30 min;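 active means inhibition of at least 40% at 10 µM in the primary screen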;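 further: plate controls were DMSO with enzyme for no effect and no enzyme wells for full effect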
hIAP block: human IAP inhibition. AID 2544. inhibition, % at 10 µM. purified IAP, CDP-Star luminescence, 30 min. 330,000 compounds, 0.12% hits;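 active means inhibition reaching a set limit with compound at 10 µM in the primary screen, cut at about 35% in these data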;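 further: plate controls were DMSO wells with enzyme for no effect and no-enzyme buffer wells for full effect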
mIAP inh conf: mouse IAP inhibition confirmation; inhibition, % at 10 µM; shares compounds with mIAP inh; purified mouse IAP, CDP-Star luminescence, 30 min; 11,000 compounds, 4.7% hits; AID 434971;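 active means inhibition of at least 40% at 10 µM in either of the two replicates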;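 further: plate controls were DMSO wells with enzyme for no effect and buffer wells lacking enzyme for full effect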
Numbers without * were called inactive; nt = no result shown.

SMILES | bIAP inh | bIAP activator | hIAP activ | mIAP activ | mIAP inh | hIAP block | mIAP inh conf
Nc1ncnc2oc(-c3ccco3)c(-c3ccco3)c12 | 8.1 | 0.9 | 0.856 | 0.286 | 71.4* | 14.4 | 74.6*
CNC(=O)COc1coc(CN2CCN(c3ccc(OC)cc3)CC2)cc1=O | nt | nt | 1.2 | 1.01 | -1.5 | -20.3 | nt
O=C(CSc1nnc(-c2ccco2)o1)c1ccccc1 | 6.3 | 0.9 | 1.1 | 0.561 | 43.9* | -9.6 | 43.0*
N#Cc1c(SCC(=O)Nc2nncs2)sc2c(O)cc(=O)[nH]c12 | nt | nt | 1.04 | 0.432 | 56.8* | -3.8 | 70.1*
FC(F)Oc1ccc(NC(=S)NCc2ccccc2)cc1 | 13.3 | 0.9 | 1.08 | 1.65 | -65.1 | -8.4 | nt
Cc1sc2nc(SCC(=O)Nc3cccc(S(N)(=O)=O)c3)[nH]c(=O)c2c1C | nt | nt | 0.973 | 0.491 | 50.9* | 2.7 | 61.6*
CC(C)(C)C(O)/C=C/c1ccc2c(c1)OCO2 (centres undefined) | nt | nt | 1.25 | 1.04 | -4.4 | -25.4 | nt
c1coc(CSSCc2ccco2)c1 | nt | nt | 1.02 | 0.292 | 70.8* | -1.9 | 75.2*
Cc1ccc(OCC(=O)NCCCNC(=O)c2cnccn2)cc1C | nt | nt | 1.1 | 1.04 | -3.8 | -10.1 | nt
COc1ccc(OCc2nnc(SC3CCOC3=O)n2-c2ccccc2)cc1 (centres undefined) | 4.4 | 1 | 1.02 | 0.988 | 1.2 | -2.5 | nt
Cc1cc(C)c(S(=O)(=O)Nc2ccc(O)c(Sc3ncn[nH]3)c2)cc1C | nt | nt | 1.03 | 0.209 | 79.1* | -3.3 | 86.5*
O=C(Nc1ccc(Br)cc1)NC1CCCCCCC1 | nt | nt | 1.06 | 4.99* | -399.2 | -5.7 | -174.1
O=C(NCCO)c1cc2ccccc2cc1O | 4.4 | 1 | 1.01 | 1.05 | -5.1 | -1.0 | nt
Cc1ccc(C)c(NS(=O)(=O)c2ccc3[nH]c(=O)oc3c2)c1 | -6.2 | 1.1 | 1.07 | 0.157 | 84.3* | -7.0 | 88.9*

Bioassay records: PubChem BioAssay, Sanford-Burnham Center for Chemical Genomics
